# Test results published in ChEMBL document CHEMBL1157406, “Cytotoxic metabolites from the fungal endophyte Alternaria sp. and their subsequent detection in its host plant Polygonum senegalense” (J Nat Prod, 2008).
# Tests used:
# [1] = biological target: Proto-oncogene tyrosine-protein kinase Src (Homo sapiens, UniProt P12931); assay: Inhibition of recombinant SRC
# Procedure, shortened: (§1)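 Purified recombinant kinase, 50 µL reaction. 1 µM [γ-33P]-ATP with substrate; compound added in 10% DMSO. Tested over several concentrations; IC50 in g/mL.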
# [2] = biological target: T1, Aurora kinase A (Homo sapiens, UniProt O14965); assay: Inhibition of recombinant Aurora A; procedure, shortened: as §1
# T1 sequence (O14965 whole entry): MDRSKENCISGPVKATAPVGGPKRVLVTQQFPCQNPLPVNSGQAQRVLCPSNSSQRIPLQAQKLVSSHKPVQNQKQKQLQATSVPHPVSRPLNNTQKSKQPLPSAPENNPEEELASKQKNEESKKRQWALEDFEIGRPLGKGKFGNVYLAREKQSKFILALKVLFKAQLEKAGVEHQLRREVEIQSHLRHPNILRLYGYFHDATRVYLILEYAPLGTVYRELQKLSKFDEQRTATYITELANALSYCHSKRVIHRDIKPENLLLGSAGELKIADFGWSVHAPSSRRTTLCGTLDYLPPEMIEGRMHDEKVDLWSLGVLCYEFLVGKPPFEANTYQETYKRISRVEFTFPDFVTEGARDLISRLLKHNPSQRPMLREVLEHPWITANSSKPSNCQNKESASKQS
# [3] = biological target: Angiopoietin-1 receptor (Homo sapiens, UniProt Q02763); assay: Inhibition of recombinant TIE2; procedure, shortened: as §1
# Chain of Angiopoietin-1 receptor (Q02763 whole entry): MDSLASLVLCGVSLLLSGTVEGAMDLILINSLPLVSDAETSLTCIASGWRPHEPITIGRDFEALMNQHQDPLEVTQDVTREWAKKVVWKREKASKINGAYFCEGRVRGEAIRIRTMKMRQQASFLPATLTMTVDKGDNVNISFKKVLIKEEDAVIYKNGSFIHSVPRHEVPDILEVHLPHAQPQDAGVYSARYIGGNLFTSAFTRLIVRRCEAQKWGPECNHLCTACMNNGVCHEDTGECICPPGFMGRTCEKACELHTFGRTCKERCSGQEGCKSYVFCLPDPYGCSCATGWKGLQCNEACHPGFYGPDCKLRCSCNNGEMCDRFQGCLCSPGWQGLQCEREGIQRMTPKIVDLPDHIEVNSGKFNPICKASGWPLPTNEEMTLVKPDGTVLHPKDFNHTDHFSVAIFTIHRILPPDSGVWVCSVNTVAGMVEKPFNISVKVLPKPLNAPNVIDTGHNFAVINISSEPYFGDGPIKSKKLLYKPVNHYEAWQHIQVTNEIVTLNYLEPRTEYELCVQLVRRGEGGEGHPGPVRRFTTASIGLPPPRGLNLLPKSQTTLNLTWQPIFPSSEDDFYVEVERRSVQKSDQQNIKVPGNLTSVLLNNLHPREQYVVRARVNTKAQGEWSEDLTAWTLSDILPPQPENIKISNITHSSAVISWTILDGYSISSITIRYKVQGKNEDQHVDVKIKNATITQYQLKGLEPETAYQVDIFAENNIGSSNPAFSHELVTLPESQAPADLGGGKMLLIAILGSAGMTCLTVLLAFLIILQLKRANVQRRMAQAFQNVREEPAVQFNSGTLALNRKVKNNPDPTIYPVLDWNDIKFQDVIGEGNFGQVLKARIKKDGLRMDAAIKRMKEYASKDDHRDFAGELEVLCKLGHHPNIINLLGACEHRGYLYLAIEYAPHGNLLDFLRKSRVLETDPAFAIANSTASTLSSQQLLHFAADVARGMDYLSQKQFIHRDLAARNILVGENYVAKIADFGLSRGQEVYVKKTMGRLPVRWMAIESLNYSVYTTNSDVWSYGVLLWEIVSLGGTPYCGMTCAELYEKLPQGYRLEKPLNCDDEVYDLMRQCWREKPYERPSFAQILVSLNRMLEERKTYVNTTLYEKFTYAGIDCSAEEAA
# [4] = biological target: Vascular endothelial growth factor receptor 2 (Homo sapiens, UniProt P35968); assay: Inhibition of recombinant VEGFR2; procedure, shortened: as §1
# Chain of Vascular endothelial growth factor receptor 2 (P35968 whole entry): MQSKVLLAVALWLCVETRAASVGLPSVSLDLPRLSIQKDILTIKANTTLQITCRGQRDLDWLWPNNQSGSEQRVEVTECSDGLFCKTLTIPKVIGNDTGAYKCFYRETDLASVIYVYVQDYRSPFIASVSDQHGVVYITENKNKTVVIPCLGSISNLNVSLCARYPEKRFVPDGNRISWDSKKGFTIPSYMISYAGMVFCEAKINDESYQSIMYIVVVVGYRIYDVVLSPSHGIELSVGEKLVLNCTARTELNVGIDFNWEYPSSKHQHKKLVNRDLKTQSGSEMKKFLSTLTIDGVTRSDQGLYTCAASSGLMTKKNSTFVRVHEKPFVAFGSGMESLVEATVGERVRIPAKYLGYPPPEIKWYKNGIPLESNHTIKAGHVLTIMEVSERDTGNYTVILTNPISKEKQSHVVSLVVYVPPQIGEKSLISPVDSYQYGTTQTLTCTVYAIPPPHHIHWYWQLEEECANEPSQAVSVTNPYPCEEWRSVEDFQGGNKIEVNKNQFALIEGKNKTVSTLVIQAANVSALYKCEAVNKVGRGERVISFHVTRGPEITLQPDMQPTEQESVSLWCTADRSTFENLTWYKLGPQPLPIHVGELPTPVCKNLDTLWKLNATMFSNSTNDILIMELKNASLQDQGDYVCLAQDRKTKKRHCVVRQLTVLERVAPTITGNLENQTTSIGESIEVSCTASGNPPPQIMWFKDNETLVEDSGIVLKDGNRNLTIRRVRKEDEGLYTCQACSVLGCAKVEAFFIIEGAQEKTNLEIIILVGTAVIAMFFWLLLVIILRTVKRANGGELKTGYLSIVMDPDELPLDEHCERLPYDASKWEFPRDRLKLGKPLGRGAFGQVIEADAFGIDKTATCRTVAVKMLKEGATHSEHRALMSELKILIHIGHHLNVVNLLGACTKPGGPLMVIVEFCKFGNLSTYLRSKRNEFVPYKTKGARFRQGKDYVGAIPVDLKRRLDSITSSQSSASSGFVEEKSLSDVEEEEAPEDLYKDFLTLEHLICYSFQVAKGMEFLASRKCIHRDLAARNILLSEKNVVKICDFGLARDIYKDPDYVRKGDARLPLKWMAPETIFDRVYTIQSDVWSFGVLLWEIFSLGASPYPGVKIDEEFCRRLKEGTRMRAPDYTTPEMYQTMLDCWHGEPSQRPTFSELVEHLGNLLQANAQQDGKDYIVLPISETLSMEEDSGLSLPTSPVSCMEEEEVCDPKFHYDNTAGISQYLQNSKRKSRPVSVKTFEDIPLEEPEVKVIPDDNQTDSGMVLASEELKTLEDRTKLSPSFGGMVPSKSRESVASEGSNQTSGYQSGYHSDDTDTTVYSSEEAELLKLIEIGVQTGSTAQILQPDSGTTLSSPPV
# [5] = biological target: Receptor tyrosine-protein kinase erbB-2 (Homo sapiens, UniProt P04626); assay: Inhibition of recombinant ERBB2; procedure, shortened: as §1
# [6] = biological target: Insulin-like growth factor 1 receptor (Homo sapiens, UniProt P08069); assay: Inhibition of recombinant IGF1R; procedure, shortened: as §1
# [7] = biological target: Platelet-derived growth factor receptor beta (Homo sapiens, UniProt P09619); assay: Inhibition of recombinant PDGFRbeta
# [8] = biological target: RAC-alpha serine/threonine-protein kinase (Homo sapiens, UniProt P31749); assay: Inhibition of recombinant AKT1; procedure, shortened: as §1
# Chain of RAC-alpha serine/threonine-protein kinase (P31749 whole entry): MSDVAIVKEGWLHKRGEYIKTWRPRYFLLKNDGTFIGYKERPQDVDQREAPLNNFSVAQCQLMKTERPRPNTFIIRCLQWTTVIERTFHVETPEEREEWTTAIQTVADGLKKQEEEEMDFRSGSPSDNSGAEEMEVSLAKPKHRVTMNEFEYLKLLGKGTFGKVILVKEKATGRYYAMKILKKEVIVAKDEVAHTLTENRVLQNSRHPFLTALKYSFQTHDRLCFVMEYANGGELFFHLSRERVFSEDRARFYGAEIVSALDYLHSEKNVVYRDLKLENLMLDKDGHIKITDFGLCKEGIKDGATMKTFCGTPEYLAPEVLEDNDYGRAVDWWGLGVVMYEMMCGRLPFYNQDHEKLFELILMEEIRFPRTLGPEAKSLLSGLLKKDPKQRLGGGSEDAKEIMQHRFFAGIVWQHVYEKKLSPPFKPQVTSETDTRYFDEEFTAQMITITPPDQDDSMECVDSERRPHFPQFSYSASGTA
# [9] = biological target: T2, Ephrin type-B receptor 4 (Homo sapiens, UniProt P54760); assay: Inhibition of recombinant EPHB4; procedure, shortened: as §1
# T2 sequence (P54760 whole entry): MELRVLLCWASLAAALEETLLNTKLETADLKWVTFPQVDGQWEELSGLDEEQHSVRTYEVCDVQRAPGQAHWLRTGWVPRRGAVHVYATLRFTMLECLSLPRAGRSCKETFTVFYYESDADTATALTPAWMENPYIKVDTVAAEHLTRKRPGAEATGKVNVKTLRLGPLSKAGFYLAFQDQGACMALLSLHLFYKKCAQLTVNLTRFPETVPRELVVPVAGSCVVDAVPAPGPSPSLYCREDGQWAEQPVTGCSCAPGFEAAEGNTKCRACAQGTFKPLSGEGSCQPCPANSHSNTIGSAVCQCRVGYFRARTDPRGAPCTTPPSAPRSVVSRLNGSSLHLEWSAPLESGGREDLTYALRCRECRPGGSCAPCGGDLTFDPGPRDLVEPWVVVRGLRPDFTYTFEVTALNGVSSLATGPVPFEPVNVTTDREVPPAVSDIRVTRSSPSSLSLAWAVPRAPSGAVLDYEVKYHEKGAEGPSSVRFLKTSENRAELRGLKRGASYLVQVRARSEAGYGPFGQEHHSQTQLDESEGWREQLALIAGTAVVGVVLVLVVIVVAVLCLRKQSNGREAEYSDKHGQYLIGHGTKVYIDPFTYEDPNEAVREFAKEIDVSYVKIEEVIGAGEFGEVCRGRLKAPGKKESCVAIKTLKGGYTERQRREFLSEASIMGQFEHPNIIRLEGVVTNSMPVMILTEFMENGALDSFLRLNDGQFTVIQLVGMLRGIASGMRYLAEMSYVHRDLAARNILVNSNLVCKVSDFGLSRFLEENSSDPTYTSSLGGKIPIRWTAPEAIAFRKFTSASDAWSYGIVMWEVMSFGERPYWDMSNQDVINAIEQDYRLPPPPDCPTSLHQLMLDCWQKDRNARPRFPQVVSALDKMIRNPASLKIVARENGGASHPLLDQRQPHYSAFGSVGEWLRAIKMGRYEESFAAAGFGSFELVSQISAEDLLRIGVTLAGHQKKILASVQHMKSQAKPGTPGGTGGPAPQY
# [10] = test system: L5178Y; assay: Cytotoxicity against mouse L5178Y cells at 10 ug/ml by MTT assay; format: functional
# [11] = biological target: Vascular endothelial growth factor receptor 3 (Homo sapiens, UniProt P35916); assay: Inhibition of recombinant VEGFR3; procedure, shortened: as §1
# Chain of Vascular endothelial growth factor receptor 3 (P35916 whole entry): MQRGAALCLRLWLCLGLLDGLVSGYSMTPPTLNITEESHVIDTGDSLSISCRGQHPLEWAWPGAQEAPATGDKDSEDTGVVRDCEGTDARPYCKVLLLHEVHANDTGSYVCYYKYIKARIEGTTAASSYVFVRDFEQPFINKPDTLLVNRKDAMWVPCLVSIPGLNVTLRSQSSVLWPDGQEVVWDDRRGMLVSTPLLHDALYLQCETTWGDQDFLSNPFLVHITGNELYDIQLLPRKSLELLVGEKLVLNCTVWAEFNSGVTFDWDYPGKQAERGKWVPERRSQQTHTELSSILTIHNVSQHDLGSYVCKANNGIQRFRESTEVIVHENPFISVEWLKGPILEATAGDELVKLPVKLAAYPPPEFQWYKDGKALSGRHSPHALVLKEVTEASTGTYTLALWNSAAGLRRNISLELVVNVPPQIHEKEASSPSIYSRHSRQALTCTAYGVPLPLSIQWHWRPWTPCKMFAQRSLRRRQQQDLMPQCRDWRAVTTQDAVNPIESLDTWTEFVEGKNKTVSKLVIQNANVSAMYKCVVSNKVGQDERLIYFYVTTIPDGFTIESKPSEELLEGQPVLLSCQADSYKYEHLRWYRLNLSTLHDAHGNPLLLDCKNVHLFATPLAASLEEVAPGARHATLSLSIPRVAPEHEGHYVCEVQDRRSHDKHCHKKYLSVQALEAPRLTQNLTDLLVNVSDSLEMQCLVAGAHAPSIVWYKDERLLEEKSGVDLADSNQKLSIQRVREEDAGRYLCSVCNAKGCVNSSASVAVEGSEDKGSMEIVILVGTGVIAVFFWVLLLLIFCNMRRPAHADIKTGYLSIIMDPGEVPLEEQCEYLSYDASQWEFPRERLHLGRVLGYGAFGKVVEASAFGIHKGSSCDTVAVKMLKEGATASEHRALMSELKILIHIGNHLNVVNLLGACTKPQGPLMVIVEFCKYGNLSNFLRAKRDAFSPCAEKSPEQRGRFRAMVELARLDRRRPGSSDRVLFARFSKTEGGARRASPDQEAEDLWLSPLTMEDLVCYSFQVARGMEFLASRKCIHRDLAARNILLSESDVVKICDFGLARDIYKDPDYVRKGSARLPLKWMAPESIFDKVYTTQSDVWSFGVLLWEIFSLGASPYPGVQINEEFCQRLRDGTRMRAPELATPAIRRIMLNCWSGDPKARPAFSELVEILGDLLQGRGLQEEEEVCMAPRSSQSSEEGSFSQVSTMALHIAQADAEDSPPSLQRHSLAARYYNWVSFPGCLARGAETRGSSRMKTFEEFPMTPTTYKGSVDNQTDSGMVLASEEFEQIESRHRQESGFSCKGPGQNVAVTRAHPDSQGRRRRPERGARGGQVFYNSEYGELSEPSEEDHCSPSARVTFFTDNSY
# [12] = biological target: Serine/threonine-protein kinase B-raf (Homo sapiens, UniProt P15056, V600E); assay: Inhibition of recombinant B-RAF-V600E mutant; procedure, shortened: as §1
# [13] = biological target: T3, Receptor-type tyrosine-protein kinase FLT3 (Homo sapiens, UniProt P36888); assay: Inhibition of recombinant FLT3; procedure, shortened: as §1
# T3 sequence (P36888 whole entry): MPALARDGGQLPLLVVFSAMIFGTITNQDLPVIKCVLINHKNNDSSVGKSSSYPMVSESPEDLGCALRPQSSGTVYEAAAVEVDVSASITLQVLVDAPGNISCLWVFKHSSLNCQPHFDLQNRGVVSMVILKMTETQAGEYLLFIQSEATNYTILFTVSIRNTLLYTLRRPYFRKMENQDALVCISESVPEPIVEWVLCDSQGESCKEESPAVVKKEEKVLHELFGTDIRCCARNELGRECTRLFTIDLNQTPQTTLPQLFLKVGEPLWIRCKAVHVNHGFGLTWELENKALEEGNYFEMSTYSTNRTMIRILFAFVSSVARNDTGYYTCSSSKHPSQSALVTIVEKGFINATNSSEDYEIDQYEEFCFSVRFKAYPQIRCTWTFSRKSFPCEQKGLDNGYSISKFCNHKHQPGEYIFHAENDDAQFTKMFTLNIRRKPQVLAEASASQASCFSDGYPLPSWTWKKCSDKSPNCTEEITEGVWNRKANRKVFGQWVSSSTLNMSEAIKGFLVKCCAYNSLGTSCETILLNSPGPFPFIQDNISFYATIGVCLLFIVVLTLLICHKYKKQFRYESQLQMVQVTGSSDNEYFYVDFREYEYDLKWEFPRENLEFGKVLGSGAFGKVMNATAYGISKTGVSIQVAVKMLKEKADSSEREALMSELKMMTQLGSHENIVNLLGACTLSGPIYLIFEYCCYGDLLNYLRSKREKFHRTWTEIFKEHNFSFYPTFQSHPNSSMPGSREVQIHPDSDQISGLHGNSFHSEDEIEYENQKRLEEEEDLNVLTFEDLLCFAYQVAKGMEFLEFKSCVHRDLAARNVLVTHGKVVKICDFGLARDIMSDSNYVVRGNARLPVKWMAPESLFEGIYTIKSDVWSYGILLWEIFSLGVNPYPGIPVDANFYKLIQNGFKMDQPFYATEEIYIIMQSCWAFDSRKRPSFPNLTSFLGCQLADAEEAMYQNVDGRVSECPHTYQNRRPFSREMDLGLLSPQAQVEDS
# [14] = biological target: Insulin receptor (Homo sapiens, UniProt P06213); assay: Inhibition of recombinant INSR
# Chain of Proto-oncogene tyrosine-protein kinase Src (P12931 2-536 limits assumed): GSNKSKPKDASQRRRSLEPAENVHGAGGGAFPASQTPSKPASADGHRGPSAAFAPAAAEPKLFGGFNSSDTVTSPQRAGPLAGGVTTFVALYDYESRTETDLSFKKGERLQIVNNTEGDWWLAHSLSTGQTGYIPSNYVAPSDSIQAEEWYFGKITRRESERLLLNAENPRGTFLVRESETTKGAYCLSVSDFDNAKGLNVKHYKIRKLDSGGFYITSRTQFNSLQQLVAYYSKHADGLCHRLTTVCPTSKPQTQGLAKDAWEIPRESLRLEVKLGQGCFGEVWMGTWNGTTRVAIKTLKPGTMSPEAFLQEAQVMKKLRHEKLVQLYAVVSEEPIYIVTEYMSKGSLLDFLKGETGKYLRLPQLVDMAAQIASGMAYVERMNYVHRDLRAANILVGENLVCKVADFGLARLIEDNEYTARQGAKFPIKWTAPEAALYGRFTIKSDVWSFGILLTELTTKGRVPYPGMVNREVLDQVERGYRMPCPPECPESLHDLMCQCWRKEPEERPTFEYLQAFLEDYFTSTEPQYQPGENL
SMILES,IC50 [2],IC50 [3],IC50 [4],IC50 [5],IC50 [8],IC50 [9],Activity [10],IC50 [11],IC50 [13],IC50 ([1]; read-out: IC50 (converted)),IC50 ([2]; read-out: IC50 (converted)),IC50 ([3]; read-out: IC50 (converted)),IC50 ([4]; read-out: IC50 (converted)),IC50 ([5]; read-out: IC50 (converted)),IC50 ([6]; read-out: IC50 (converted)),IC50 ([9]; read-out: IC50 (converted)),IC50 ([12]; read-out: IC50 (converted)),IC50 ([13]; read-out: IC50 (converted)),IC50 ([14]; read-out: IC50 (converted)),IC50 ([11]; read-out: IC50 (converted)),also measured
COc1cc(O)c2c(c1)-c1cc(O)c(O)cc1COC2=O [ALTERLACTONE],> 1 ×10⁻⁵ g/ml,> 1 ×10⁻⁵ g/ml,> 1 ×10⁻⁵ g/ml,> 1 ×10⁻⁵ g/ml,> 1 ×10⁻⁵ g/ml,> 1 ×10⁻⁵ g/ml,11.8%,> 1 ×10⁻⁵ g/ml,> 1 ×10⁻⁵ g/ml,,,,,,,,,,,,IC50 [1]: > 1 ×10⁻⁵ g/ml; IC50 [6]: > 1 ×10⁻⁵ g/ml; IC50 [7]: > 1 ×10⁻⁵ g/ml; IC50 [12]: > 1 ×10⁻⁵ g/ml; IC50 [14]: > 1 ×10⁻⁵ g/ml
COc1cc(O)c2c(=O)oc3cc(O)cc(C)c3c2c1,,,,,,,1.8%,9.6 ×10⁻⁷ g/ml,,4.41 µM,18.4 µM,12.9 µM,4.04 µM,16.5 µM,6.24 µM,5.14 µM,17.6 µM,3.67 µM,29 µM,,IC50 ([8]; read-out: IC50 (converted)): 29 µM
COc1cc(O)c(C(=O)O)c(-c2cc(O)c(O)cc2C)c1 [ALTENUSIN],,,,> 1 ×10⁻⁵ g/ml,> 1 ×10⁻⁵ g/ml,,1.2%,> 1 ×10⁻⁵ g/ml,,28.6 µM,6.2 µM,33.8 µM,17.2 µM,,16.9 µM,32.4 µM,11.4 µM,5.51 µM,19.3 µM,,
COc1cc(O)c(C(=O)O)c(C2=C(C)C[C@@H](O)C2=O)c1 [ALTERNARIENONIC ACID],,> 1 ×10⁻⁵ g/ml,,> 1 ×10⁻⁵ g/ml,> 1 ×10⁻⁵ g/ml,> 1 ×10⁻⁵ g/ml,101.2%,,,16.5 µM,15.8 µM,,18.3 µM,,12.9 µM,,32.3 µM,23.7 µM,29.1 µM,13.3 µM,IC50 [7]: > 1 ×10⁻⁵ g/ml
Cc1cc(O)cc2oc(=O)c3c(O)cc(O)cc3c12 [ALTERNARIOL],7.3 ×10⁻⁷ g/ml,,9.2 ×10⁻⁷ g/ml,,> 1 ×10⁻⁵ g/ml,> 1 ×10⁻⁵ g/ml,3.7%,,4.3 ×10⁻⁷ g/ml,17 µM,,27.1 µM,,36.4 µM,13.2 µM,,6.2 µM,,,5.03 µM,IC50 [7]: 8.9 ×10⁻⁷ g/ml
COc1cc(O)c2c(c1)C1(OC2=O)C(C)=CC(=O)C1O (stereo unspecified) [TALAROFLAVONE],> 1 ×10⁻⁵ g/ml,> 1 ×10⁻⁵ g/ml,> 1 ×10⁻⁵ g/ml,> 1 ×10⁻⁵ g/ml,> 1 ×10⁻⁵ g/ml,> 1 ×10⁻⁵ g/ml,92.9%,> 1 ×10⁻⁵ g/ml,> 1 ×10⁻⁵ g/ml,,,,,,,,,,,,IC50 [1]: > 1 ×10⁻⁵ g/ml; IC50 [6]: > 1 ×10⁻⁵ g/ml; IC50 [12]: > 1 ×10⁻⁵ g/ml
Cc1cc(O)cc2oc(=O)c3c(O)cc(OS(=O)(=O)O)cc3c12,3.9 ×10⁻⁷ g/ml,,7 ×10⁻⁷ g/ml,,> 1 ×10⁻⁵ g/ml,,0.9%,,3.3 ×10⁻⁷ g/ml,16.6 µM,,20.1 µM,,24.8 µM,14.5 µM,9.16 µM,,,8.57 µM,5.03 µM,IC50 [12]: 7.4 ×10⁻⁷ g/ml
Cc1cc(O)c(O)cc1-c1cc(O)cc(O)c1C(=O)O,,,,> 1 ×10⁻⁵ g/ml,> 1 ×10⁻⁵ g/ml,,0.8%,,,17 µM,9.77 µM,13.8 µM,13.8 µM,,8.69 µM,21.4 µM,26.8 µM,6.52 µM,,24.6 µM,IC50 ([7]; read-out: IC50 (converted)): 21 µM
O=C1C[C@H](O)[C@@H]2c3c(ccc(O)c31)-c1ccc(O)c3c1[C@@]2(O)CCC3=O [ALTERTOXIN I],,,,> 1 ×10⁻⁵ g/ml,> 1 ×10⁻⁵ g/ml,,77.3%,,6.6 ×10⁻⁷ g/ml,5.96 µM,4.82 µM,25 µM,3.97 µM,,4.82 µM,25.3 µM,19 µM,,,7.95 µM,
COc1cc(O)c2c(=O)oc3c(O)c(O)cc(C)c3c2c1,,,6.4 ×10⁻⁷ g/ml,,,,47.1%,3.9 ×10⁻⁷ g/ml,5.3 ×10⁻⁷ g/ml,4.86 µM,5.2 µM,4.86 µM,,9.37 µM,,7.29 µM,5.2 µM,,4.51 µM,,IC50 [6]: 9.1 ×10⁻⁷ g/ml; IC50 ([7]; read-out: IC50 (converted)): 6.24 µM; IC50 ([8]; read-out: IC50 (converted)): 18.4 µM
